Measurements pooled from the literature.
Compare with care: the assays were run in different laboratories.
Target: Casein kinase I isoform gamma-2 (CSNK1G2, Homo sapiens, UniProt P78368)

| Compound | effect on | mode | method | tested at | endpoint | result |
| --- | --- | --- | --- | --- | --- | --- |
| COc1ncccc1-c1cnn2ccc(N3CCN(C(=O)OC(C)C)CC3)nc12 | binding | – | competition with immobilised ligand | 1 µM | remaining binding | 100% |
| Cn1cc(-c2cccc(N3CCc4c(sc5c4CC(C)(C)C5)C3=O)c2CO)cc(Nc2ccncn2)c1=O | enzyme activity | inhibitor | – | 1 µM | inhibition | 6% |
| Cc1nn(C)cc1-c1nc2c(N3CCN(Cc4ccc(Cl)cc4)CC3)c(Cl)cnc2[nH]1 | binding | – | competition with immobilised ligand | 1 µM | remaining binding | 96% |
| CC(C)(C)c1cc(C=C(C#N)C#N)cc(Br)c1O | enzyme activity | inhibitor | – | 0.5 µM | remaining activity | 100% |
| COc1cc(Nc2ncc(F)c(Nc3ccc4c(n3)NC(=O)C(C)(C)O4)n2)cc(OC)c1OC | binding | – | competition with immobilised ligand | 10 µM | inhibition | 0% |
| Cn1cncc1[C@@](O)(COc1ccc(C#N)cc1-c1ccc(OC(F)(F)F)cc1)c1ccc(C#N)cc1 | cell-free assay | – | competition with immobilised ligand | 1 µM | remaining binding | 64% |
| Nc1ncc(-c2nc(N3CCOCC3)nc(N3CCOCC3)n2)c(C(F)F)n1 | binding | – | competition with immobilised ligand | 10 µM | remaining binding | 85% |
| Cn1cc(-c2cc(F)cc(N3CCn4c(cc5c4CCCC5)C3=O)c2CO)cc(Nc2ccc(N3CCN(C4COC4)CC3)cn2)c1=O | enzyme activity | inhibitor | – | 0.1 µM | inhibition | 7% |
| O=c1[nH]c2ccccc2n1C1CCN(Cc2ccc(-c3[nH]c4cc5ncnc5cc4nc3-c3ccccc3)cc2)CC1 | cell-free assay | – | – | 0.5 µM | remaining signal | 101% |
